Measured values published in ChEMBL document CHEMBL2346629, “Discovery and characterization of novel allosteric FAK inhibitors” (Eur J Med Chem, 2013).

What was measured:
[1] = target: Testis-specific serine/threonine-protein kinase 2 (Homo sapiens) (UniProt Q96PF2); test: Inhibition of TSSK2 (unknown origin) using [gamma-33P]ATP assessed as residual activity at 3 uM
[2] = target: Dual specificity tyrosine-phosphorylation-regulated kinase 4 (Homo sapiens) (UniProt Q9NR20); test: Inhibition of DYRK4 (unknown origin) using [gamma-33P]ATP assessed as residual activity at 3 uM
In short: (§1)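 Reaction Biology HotSpot radiometric profiling panel of 288 kinases (261 wild-type, 27 mutant). Kinase activity was read out by incorporation of [γ-33P]ATP.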

[3] = target: Activin receptor type-1B (Homo sapiens) (UniProt P36896); test: Inhibition of ALK4 (unknown origin) using [gamma-33P]ATP assessed as residual activity at 3 uM
In short: (§2)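 Radiometric profiling across 288 kinases (261 wild-type, 27 mutant), run as an outsourced service. Inhibition read out as [gamma-33P]ATP incorporation into substrate.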

[4] = target: Protein kinase C eta type (Homo sapiens) (UniProt P24723); test: Inhibition of PKCeta (unknown origin) using [gamma-33P]ATP assessed as residual activity at 3 uM
[5] = target: Tyrosine-protein kinase JAK2 (Homo sapiens) (UniProt O60674); test: Inhibition of JAK2 (unknown origin) using [gamma-33P]ATP assessed as residual activity at 3 uM
In short: (§3)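 Radiometric kinase profiling service covering 288 kinases (261 wild-type, 27 mutant). Inhibition was read as incorporation from [γ-³³P]ATP.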

[6] = target: Protein kinase C beta type (Homo sapiens) (UniProt P05771); test: Inhibition of PKCb2 (unknown origin) using [gamma-33P]ATP assessed as residual activity at 3 uM
[7] = target: cGMP-dependent protein kinase 1 (Homo sapiens) (UniProt Q13976); test: Inhibition of PKG1a (unknown origin) using [gamma-33P]ATP assessed as residual activity at 3 uM
[8] = target: Dual specificity protein kinase CLK4 (Homo sapiens) (UniProt Q9HAZ1); test: Inhibition of CLK4 (unknown origin) using [gamma-33P]ATP assessed as residual activity at 3 uM; in short: as §1
[9] = target: Tyrosine-protein kinase BTK (Homo sapiens) (UniProt Q06187); test: Inhibition of BTK (unknown origin) using [gamma-33P]ATP assessed as residual activity at 3 uM; in short: as §2
[10] = tested on: Mast/stem cell growth factor receptor Kit (Homo sapiens), P10721 [D816H]; test: Inhibition of c-Kit D816H mutant (unknown origin) using [gamma-33P]ATP assessed as residual activity at 3 uM
[11] = target: G protein-coupled receptor kinase 5 (Homo sapiens) (UniProt P34947); test: Inhibition of GRK5 (unknown origin) using [gamma-33P]ATP assessed as residual activity at 3 uM; in short: as §3
[12] = target: Serine/threonine-protein kinase Nek2 (Homo sapiens) (UniProt P51955); test: Inhibition of NEK2 (unknown origin) using [gamma-33P]ATP assessed as residual activity at 3 uM
[13] = tested on: Platelet-derived growth factor receptor alpha (Homo sapiens), P16234 [V561D]; test: Inhibition of PDGFRa V561D mutant (unknown origin) using [gamma-33P]ATP assessed as residual activity at 3 uM
[14] = target: Calcium/calmodulin-dependent protein kinase type II subunit gamma (Homo sapiens) (UniProt Q13555); test: Inhibition of CAMK2g (unknown origin) using [gamma-33P]ATP assessed as residual activity at 3 uM; in short: as §2
[15] = target: Serine/threonine-protein kinase N2 (Homo sapiens) (UniProt Q16513); test: Inhibition of PKN2 (unknown origin) using [gamma-33P]ATP assessed as residual activity at 3 uM
[16] = target: Eukaryotic elongation factor 2 kinase (Homo sapiens) (UniProt O00418); test: Inhibition of EEF2K (unknown origin) using [gamma-33P]ATP assessed as residual activity at 3 uM; in short: as §1
[17] = target: 3-phosphoinositide-dependent protein kinase 1 (Homo sapiens) (UniProt O15530); test: Inhibition of PDK1 (unknown origin) using [gamma-33P]ATP assessed as residual activity at 3 uM
[18] = target: Dual specificity protein kinase CLK1 (Homo sapiens) (UniProt P49759); test: Inhibition of CLK1 CD (unknown origin) using [gamma-33P]ATP assessed as residual activity at 3 uM; in short: as §1
[19] = target: Cyclin-dependent kinase 5/CDK5 activator 1 (Homo sapiens) (UniProt Q00535+Q15078); test: Inhibition of CDK5/p35 (unknown origin) using [gamma-33P]ATP assessed as residual activity at 3 uM; type: protein-complex assay; in short: as §2
[20] = tested on: Tyrosine-protein kinase ABL1 (Homo sapiens), P00519 [Q252H]; test: Inhibition of ABL1 Q252H mutant (unknown origin) using [gamma-33P]ATP assessed as residual activity at 3 uM; in short: as §2
[21] = target: Serine/threonine-protein kinase DCLK2 (Homo sapiens) (UniProt Q8N568); test: Inhibition of DCAMKL2 (unknown origin) using [gamma-33P]ATP assessed as residual activity at 3 uM; in short: as §1
[22] = target: NUAK family SNF1-like kinase 1 (Homo sapiens) (UniProt O60285); test: Inhibition of ARK5 (unknown origin) using [gamma-33P]ATP assessed as residual activity at 3 uM; in short: as §2
[23] = target: G protein-coupled receptor kinase 6 (Homo sapiens) (UniProt P43250); test: Inhibition of GRK6 (unknown origin) using [gamma-33P]ATP assessed as residual activity at 3 uM; in short: as §3
[24] = tested on: Receptor-type tyrosine-protein kinase FLT3 (Homo sapiens), P36888 [D835Y]; test: Inhibition of FLT3 D835Y mutant (unknown origin) using [gamma-33P]ATP assessed as residual activity at 3 uM; in short: as §3
[25] = target: Tyrosine-protein kinase ABL2 (Homo sapiens) (UniProt P42684); test: Inhibition of ABL2 (unknown origin) using [gamma-33P]ATP assessed as residual activity at 3 uM; in short: as §2
[26] = target: Ribosomal protein S6 kinase alpha-3 (Homo sapiens) (UniProt P51812); test: Inhibition of RSK2 (unknown origin) using [gamma-33P]ATP assessed as residual activity at 3 uM
[27] = target: Serine/threonine-protein kinase TAO3 (Homo sapiens) (UniProt Q9H2K8); test: Inhibition of TAOK3 (unknown origin) using [gamma-33P]ATP assessed as residual activity at 3 uM
[28] = target: Ephrin type-A receptor 5 (Homo sapiens) (UniProt P54756); test: Inhibition of EPHA5 (unknown origin) using [gamma-33P]ATP assessed as residual activity at 3 uM; in short: as §1
[29] = target: ALK tyrosine kinase receptor (Homo sapiens) (UniProt Q9UM73); test: Inhibition of ALK (unknown origin) using [gamma-33P]ATP assessed as residual activity at 3 uM; in short: as §2
[30] = target: Dual specificity tyrosine-phosphorylation-regulated kinase 3 (Homo sapiens) (UniProt O43781); test: Inhibition of DYRK3 (unknown origin) using [gamma-33P]ATP assessed as residual activity at 3 uM; in short: as §1
[31] = tested on: Tyrosine-protein kinase BTK (Homo sapiens), Q06187 [E41K]; test: Inhibition of BTK E41K mutant (unknown origin) using [gamma-33P]ATP assessed as residual activity at 3 uM; in short: as §2
Chain of Tyrosine-protein kinase BTK (Homo sapiens), Q06187 [E41K] (Q06187 whole entry E41K): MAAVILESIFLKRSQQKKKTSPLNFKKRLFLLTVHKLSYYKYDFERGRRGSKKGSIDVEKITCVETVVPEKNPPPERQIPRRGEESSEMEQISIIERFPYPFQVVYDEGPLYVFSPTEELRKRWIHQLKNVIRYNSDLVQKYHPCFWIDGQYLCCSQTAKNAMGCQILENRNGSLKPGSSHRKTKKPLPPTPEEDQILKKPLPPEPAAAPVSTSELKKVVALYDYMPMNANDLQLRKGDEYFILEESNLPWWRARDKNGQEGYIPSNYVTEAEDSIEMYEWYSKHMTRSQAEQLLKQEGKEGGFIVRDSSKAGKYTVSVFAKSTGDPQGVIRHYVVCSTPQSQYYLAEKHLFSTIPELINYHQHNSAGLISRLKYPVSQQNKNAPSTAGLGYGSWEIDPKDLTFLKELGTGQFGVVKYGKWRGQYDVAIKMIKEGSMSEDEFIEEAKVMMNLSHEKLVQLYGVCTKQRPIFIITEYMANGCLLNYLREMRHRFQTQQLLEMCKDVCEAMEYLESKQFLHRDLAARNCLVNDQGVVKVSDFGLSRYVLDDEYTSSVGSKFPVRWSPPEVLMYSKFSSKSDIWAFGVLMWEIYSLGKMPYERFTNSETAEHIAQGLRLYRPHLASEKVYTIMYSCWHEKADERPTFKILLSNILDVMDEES

Chain of Protein kinase C eta type (Homo sapiens) (P24723 whole entry): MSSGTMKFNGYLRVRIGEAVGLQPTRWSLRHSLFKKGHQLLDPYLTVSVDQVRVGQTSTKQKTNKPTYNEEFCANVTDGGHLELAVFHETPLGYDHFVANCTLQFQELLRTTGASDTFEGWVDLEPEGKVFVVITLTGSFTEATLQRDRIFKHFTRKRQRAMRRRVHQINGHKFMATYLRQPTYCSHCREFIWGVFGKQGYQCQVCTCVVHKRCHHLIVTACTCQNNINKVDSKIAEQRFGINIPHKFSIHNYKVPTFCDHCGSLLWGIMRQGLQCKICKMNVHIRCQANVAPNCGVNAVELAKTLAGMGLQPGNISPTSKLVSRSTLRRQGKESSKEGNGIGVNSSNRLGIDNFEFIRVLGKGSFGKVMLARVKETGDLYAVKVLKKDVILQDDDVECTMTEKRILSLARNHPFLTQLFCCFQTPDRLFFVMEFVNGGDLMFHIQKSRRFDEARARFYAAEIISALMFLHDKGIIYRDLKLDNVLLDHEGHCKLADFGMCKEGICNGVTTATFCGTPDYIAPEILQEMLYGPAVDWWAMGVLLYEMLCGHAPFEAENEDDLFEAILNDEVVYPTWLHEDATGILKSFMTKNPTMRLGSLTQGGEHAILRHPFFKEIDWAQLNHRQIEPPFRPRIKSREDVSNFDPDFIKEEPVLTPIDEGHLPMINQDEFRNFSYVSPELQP
Chain of Tyrosine-protein kinase JAK2 (Homo sapiens) (O60674 whole entry): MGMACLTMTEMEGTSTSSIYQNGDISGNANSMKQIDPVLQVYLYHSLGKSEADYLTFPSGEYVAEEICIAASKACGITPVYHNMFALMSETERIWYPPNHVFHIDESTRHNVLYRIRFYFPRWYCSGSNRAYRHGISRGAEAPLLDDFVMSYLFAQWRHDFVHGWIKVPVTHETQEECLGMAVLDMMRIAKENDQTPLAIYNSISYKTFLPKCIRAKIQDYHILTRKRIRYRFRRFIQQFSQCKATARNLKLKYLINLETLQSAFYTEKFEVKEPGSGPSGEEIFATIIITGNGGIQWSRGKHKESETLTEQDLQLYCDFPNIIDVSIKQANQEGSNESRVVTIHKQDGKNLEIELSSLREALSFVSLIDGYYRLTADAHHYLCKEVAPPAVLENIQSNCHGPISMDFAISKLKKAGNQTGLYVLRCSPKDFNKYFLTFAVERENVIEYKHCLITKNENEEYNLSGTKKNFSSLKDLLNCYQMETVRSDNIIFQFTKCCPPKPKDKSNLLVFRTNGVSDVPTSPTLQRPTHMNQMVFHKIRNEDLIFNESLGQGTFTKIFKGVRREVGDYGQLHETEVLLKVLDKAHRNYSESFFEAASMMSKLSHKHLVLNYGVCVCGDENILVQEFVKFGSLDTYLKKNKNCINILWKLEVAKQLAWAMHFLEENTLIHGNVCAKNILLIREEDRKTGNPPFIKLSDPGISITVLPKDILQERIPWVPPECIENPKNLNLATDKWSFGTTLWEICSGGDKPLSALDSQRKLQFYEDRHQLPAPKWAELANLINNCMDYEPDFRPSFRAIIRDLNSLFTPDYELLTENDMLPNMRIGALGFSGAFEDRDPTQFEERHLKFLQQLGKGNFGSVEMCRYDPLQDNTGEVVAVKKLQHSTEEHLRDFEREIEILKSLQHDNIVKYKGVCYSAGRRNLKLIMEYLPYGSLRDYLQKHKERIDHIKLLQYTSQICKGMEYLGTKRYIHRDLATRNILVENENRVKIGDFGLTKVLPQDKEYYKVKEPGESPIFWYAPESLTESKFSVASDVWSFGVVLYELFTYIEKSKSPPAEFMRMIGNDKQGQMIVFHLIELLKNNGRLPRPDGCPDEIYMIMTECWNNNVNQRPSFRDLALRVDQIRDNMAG
Chain of Cyclin-dependent kinase 5/CDK5 activator 1 (Homo sapiens) (Q00535 whole entry): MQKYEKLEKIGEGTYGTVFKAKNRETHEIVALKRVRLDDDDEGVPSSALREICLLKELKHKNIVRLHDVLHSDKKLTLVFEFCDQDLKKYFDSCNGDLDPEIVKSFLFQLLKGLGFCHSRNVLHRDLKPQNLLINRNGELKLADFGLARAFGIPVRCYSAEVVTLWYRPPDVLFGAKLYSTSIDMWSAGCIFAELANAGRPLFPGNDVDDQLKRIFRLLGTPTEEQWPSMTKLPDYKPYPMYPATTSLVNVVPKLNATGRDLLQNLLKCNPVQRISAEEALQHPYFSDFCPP
Chain of Cyclin-dependent kinase 5/CDK5 activator 1 (Homo sapiens) (Q15078 99-307 partner limits assumed): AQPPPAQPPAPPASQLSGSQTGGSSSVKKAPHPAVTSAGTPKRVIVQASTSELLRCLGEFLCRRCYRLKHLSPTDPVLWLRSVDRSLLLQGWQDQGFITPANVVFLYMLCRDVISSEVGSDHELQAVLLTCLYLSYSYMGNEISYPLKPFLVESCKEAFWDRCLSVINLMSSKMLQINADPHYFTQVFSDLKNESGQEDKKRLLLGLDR
Chain of Platelet-derived growth factor receptor alpha (Homo sapiens), P16234 [V561D] (P16234 whole entry V561D): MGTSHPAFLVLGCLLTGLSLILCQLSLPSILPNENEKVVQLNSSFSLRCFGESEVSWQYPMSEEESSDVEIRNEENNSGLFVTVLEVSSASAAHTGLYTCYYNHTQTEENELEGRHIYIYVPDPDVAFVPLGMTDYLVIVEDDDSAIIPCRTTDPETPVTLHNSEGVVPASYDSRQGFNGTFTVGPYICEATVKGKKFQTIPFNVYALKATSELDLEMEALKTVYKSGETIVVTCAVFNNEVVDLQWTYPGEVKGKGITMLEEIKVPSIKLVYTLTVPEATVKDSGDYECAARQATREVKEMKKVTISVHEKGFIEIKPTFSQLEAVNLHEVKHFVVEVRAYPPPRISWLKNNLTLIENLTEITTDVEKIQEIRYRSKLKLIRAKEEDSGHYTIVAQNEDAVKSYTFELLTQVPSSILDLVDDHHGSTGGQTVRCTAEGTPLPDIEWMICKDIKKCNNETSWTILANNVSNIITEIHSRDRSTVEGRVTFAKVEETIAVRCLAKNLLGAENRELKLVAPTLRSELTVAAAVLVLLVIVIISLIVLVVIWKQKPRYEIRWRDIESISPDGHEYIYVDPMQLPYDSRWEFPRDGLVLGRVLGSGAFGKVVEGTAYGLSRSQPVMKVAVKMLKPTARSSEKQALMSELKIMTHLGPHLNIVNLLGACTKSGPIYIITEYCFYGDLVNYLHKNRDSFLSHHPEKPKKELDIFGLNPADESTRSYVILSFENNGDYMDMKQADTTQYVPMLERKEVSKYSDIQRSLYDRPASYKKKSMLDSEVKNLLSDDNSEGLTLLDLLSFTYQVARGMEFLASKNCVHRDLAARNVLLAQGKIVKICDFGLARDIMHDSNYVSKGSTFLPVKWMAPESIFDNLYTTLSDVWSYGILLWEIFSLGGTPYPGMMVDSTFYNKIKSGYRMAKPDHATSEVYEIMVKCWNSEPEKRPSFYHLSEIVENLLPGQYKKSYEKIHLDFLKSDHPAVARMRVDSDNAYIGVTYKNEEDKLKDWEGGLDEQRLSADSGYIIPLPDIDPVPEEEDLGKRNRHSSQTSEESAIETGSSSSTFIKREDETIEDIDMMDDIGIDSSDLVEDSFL
Chain of Activin receptor type-1B (Homo sapiens) (P36896 whole entry): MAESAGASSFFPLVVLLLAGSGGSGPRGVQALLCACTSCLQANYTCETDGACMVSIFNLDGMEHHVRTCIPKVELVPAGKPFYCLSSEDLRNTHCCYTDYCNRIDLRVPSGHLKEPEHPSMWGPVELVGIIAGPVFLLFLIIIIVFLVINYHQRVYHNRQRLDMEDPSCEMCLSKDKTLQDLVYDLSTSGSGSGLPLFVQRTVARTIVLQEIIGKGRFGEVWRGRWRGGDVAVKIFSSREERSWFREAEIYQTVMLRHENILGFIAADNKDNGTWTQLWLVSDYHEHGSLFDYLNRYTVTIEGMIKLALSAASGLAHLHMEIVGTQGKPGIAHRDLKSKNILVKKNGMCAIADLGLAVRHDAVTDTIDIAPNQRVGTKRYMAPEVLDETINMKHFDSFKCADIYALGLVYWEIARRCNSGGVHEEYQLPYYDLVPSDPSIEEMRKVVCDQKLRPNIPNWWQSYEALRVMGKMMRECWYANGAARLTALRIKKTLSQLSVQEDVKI
Chain of Dual specificity protein kinase CLK4 (Homo sapiens) (Q9HAZ1 whole entry, looked up): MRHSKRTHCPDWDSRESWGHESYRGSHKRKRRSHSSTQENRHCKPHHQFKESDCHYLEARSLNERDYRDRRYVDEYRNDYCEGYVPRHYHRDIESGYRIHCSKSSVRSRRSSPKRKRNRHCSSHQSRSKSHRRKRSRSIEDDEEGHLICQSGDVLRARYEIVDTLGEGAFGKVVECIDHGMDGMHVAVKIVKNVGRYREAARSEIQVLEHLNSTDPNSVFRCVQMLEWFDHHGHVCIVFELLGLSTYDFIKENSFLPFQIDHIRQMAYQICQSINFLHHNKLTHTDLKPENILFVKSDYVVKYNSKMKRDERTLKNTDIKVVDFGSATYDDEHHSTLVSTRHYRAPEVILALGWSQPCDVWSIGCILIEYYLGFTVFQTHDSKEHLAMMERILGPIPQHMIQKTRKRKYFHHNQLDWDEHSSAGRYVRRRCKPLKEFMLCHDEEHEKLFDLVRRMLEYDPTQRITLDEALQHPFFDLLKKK

SMILES: CCc1ccc(-c2ccc3c(c2)-c2[nH]ncc2S(=O)(=O)N3C)cc1
- Activity [1]: 87%
- Activity [2]: 103%
- Activity [3]: 94%
- Activity [4]: 93%
- Activity [5]: 103%
- Activity [6]: 86%
- Activity [7]: 95%
- Activity [8]: 51%
- Activity [9]: 95%
- Activity [10]: 52%
- Activity [11]: 103%
- Activity [12]: 96%
- Activity [13]: 81%
- Activity [14]: 94%
- Activity [15]: 91%
- Activity [16]: 104%
- Activity [17]: 95%
- Activity [18]: 85%
- Activity [19]: 90%
- Activity [20]: 60%
- Activity [21]: 101%
- Activity [22]: 84%
- Activity [23]: 97%
- Activity [24]: 52%
- Activity [25]: 90%
- Activity [26]: 84%
- Activity [27]: 103%
- Activity [28]: 90%
- Activity [29]: 88%
- Activity [30]: 100%
- Activity [31]: 100%
